# ChEMBL document CHEMBL1126152, “Fluoronaphthyridines as antibacterial agents. 4. Synthesis and structure-activity relationships of 5-substituted-6-fluoro-7-(cycloalkylamino)-1,4-dihydro-4-oxo-1,8- naphthyridine-3-carboxylic acids” (J Med Chem, 1992)
# Experiments:
# Morganella morganii = test: In vitro for antibacterial activity against Morganella morganii; assay type: functional
# How it was run: (§1)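 MIC by serial 2-fold broth dilution in nutrient broth with an inoculum of 10^6 CFU/mL. Compound range was 0.0005–250 μg/mL. Plates were incubated 18 h at 37 °C. MIC was taken as the lowest concentration preventing visible growth.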
# Mus musculus [1] = species: Mus musculus; conditions: in vivo
# Pseudomonas aeruginosa [2] = test: In vitro for antibacterial activity against Pseudomonas aeruginosa; assay type: functional; how it was run: as §1
# Staphylococcus aureus [3] = test: animal or person; assay type: functional; conditions: in Mus musculus, po, read-out: PD50
# in vivo [4] = conditions: mouse, plasma, T1/2
# [5] = % dose recovered in mouse urine; conditions: % recovery
# Streptococcus pneumoniae [6] = test: Antibacterial activity against Streptococcus pneumoniae; assay type: functional
# Pseudomonas aeruginosa [7] = test: animal or person; assay type: functional; conditions: in Mus musculus, po, read-out: PD50
# Enterococcus faecalis = test: In vitro for antibacterial activity against Enterococcus faecalis; assay type: functional; how it was run: as §1
# Enterobacter cloacae = test: In vitro for antibacterial activity against Enterobacter cloacae; assay type: functional
# Serratia marcescens = test: In vitro for antibacterial activity against Serratia marcescens; assay type: functional; how it was run: as §1
# Proteus mirabilis = test: In vitro for antibacterial activity against Proteus mirabilis; assay type: functional; how it was run: as §1
# Staphylococcus aureus [8] = test: Antibacterial activity against Staphylococcus aureus; assay type: functional
# Klebsiella pneumoniae = test: In vitro for antibacterial activity against Klebsiella pneumoniae; assay type: functional; how it was run: as §1
# Escherichia coli [9] = test: In vitro for antibacterial activity against Escherichia coli; assay type: functional; how it was run: as §1
# Bacteroides fragilis = test: In vitro for antibacterial activity against […].; assay type: functional; how it was run: as §1
# Streptococcus pneumoniae [10] = test: Compound was tested for efficacy on systemic infection against Streptococcus pneumoniae A 9585 after oral administration of drug in mice, value in the parenthesis indicates 95% confidence limits
# [11] = Lethal dose was determined in OF1-strain female Swiss mice after intra venous administration of the drug; conditions: mouse, in vivo, iv
# in vivo [12] = conditions: mouse, plasma
# [13] = Lethal dose was determined in OF1-strain female Swiss mice after oral administration of the drug; conditions: mouse, in vivo
# Escherichia coli [14] = test: Compound was tested for […] against Escherichia coli A 15119 after oral administration of drug in mice, value in the parenthesis indicates 95% confidence limits; assay type: functional; conditions: read-out: PD50
# How it was run: (§2)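 Mouse protection test against systemic infection. Compound was dissolved in sterile water and given orally to female OF1-strain Swiss mice weighing 18–25 g, with five mice per group.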
# Pseudomonas aeruginosa [15] = test: Compound was tested for […] against Pseudomonas aeruginosa A 9843 after oral administration of drug in mice, value in the parenthesis indicates 95% confidence limits; assay type: functional; conditions: read-out: PD50; how it was run: as §2
# [16] = Solubility was measured at PH - 7.2 buffer
# Staphylococcus [17] = test: Compound was tested for […] against Staphylococcus aureus A 15090 after oral administration of drug in value in the parenthesis indicates 95% confidence limits; assay type: functional; conditions: read-out: PD50; how it was run: as §2
# Mus musculus [18] = species: Mus musculus; conditions: in vivo; remark: listed apart in the source
# [19] = Partition coefficient (logD); conditions: octanol/water
# Streptococcus pneumoniae [20] = test: animal or person; assay type: functional; conditions: in Mus musculus, po, read-out: PD50
# Escherichia coli [21] = test: Compound was tested for […] against Escherichia coli A 15119 after oral administration of drug in mice; assay type: functional; conditions: read-out: PD50; how it was run: as §2
# Staphylococcus [22] = test: Compound was tested for […] against Staphylococcus aureus A 15090 after oral administration of drug in mice; assay type: functional; conditions: read-out: PD50; how it was run: as §2
smiles,measurement,setting,value
O=C(O)c1cn(-c2ccc(F)cc2F)c2nc(N3CC4CC3CN4)c(F)cc2c1=O (stereo unspecified),MIC,Morganella morganii,0.06 µg/mL
same,T1/2,Mus musculus [1],1.48 h
same,MIC,Pseudomonas aeruginosa [2],0.25 µg/mL
same,ED50,Staphylococcus aureus [3],9.5 mg/kg
same,half-life,in vivo [4],1.72 h
same,dose excreted,[5],7%
same,MIC,Streptococcus pneumoniae [6],0.25 µg/mL
same,ED50,Pseudomonas aeruginosa [7],2.7 mg/kg
same,MIC,Enterococcus faecalis,0.5 µg/mL
same,MIC,Enterobacter cloacae,0.016 µg/mL
same,MIC,Serratia marcescens,0.06 µg/mL
same,MIC,Proteus mirabilis,0.03 µg/mL
same,MIC,Staphylococcus aureus [8],0.016 µg/mL
same,MIC,Klebsiella pneumoniae,0.008 µg/mL
same,MIC,Escherichia coli [9],0.004 µg/mL
same,MIC,Bacteroides fragilis,1 µg/mL
CC(C)(C)n1cc(C(=O)O)c(=O)c2cc(F)c(N3CC4CC3CN4)nc21 (stereo unspecified),PD50,Streptococcus pneumoniae [10],29.7 mg/kg
same,MIC,Morganella morganii,0.06 µg/mL
same,LD50,[11],303 mg/kg
same,T1/2,Mus musculus [1],1.58 h
same,Cmax,in vivo [12],10000 ng/mL
same,MIC,Pseudomonas aeruginosa [2],0.25 µg/mL
same,ED50,Staphylococcus aureus [3],1.6 mg/kg
same,LD50,[13],5000 mg/kg
same,half-life,in vivo [4],1.6 h
same,dose excreted,[5],34%
same,MIC,Streptococcus pneumoniae [6],0.13 µg/mL
same,ED50,Escherichia coli [14],1.8 mg/kg
same,MIC,Enterococcus faecalis,0.5 µg/mL
same,MIC,Enterobacter cloacae,0.02 µg/mL
same,ED50,Pseudomonas aeruginosa [15],4.7 mg/kg
same,MIC,Serratia marcescens,0.06 µg/mL
same,MIC,Proteus mirabilis,0.06 µg/mL
same,MIC,Staphylococcus aureus [8],0.003 µg/mL
same,MIC,Klebsiella pneumoniae,0.02 µg/mL
same,solubility,[16],80 µg/mL
same,MIC,Escherichia coli [9],0.008 µg/mL
same,MIC,Bacteroides fragilis,4 µg/mL
Cc1c(F)c(N2CC3CC2CN3)nc2c1c(=O)c(C(=O)O)cn2C(C)(C)C (stereo unspecified),MIC,Morganella morganii,0.13 µg/mL
same,Cmax,in vivo [12],22000 ng/mL
same,MIC,Pseudomonas aeruginosa [2],2 µg/mL
same,ED50,Staphylococcus [17],12.5 mg/kg
same,half-life,in vivo [4],3.1 h
same,dose excreted,[5],12%
same,MIC,Streptococcus pneumoniae [6],0.25 µg/mL
same,MIC,Enterococcus faecalis,0.5 µg/mL
same,AUC,Mus musculus [18],74000 ng·h/mL
same,MIC,Enterobacter cloacae,0.13 µg/mL
same,ED50,Pseudomonas aeruginosa [15],4.1 mg/kg
same,MIC,Serratia marcescens,0.13 µg/mL
same,MIC,Proteus mirabilis,0.25 µg/mL
same,MIC,Staphylococcus aureus [8],0.02 µg/mL
same,MIC,Klebsiella pneumoniae,0.06 µg/mL
same,MIC,Escherichia coli [9],0.03 µg/mL
same,MIC,Bacteroides fragilis,32 µg/mL
NC1CCN(c2nc3c(cc2F)c(=O)c(C(=O)O)cn3-c2ccc(F)cc2F)C1 (stereo unspecified) [TOSUFLOXACIN],MIC,Morganella morganii,0.06 µg/mL
same,LD50,[11],81 mg/kg
same,T1/2,Mus musculus [1],1.38 h
same,MIC,Pseudomonas aeruginosa [2],0.25 µg/mL
same,LD50,[13],2500 mg/kg
same,half-life,in vivo [4],2.4 h
same,logD,[19],0.1
same,MIC,Streptococcus pneumoniae [6],0.06 µg/mL
same,ED50,Pseudomonas aeruginosa [7],2.9 mg/kg
same,MIC,Enterococcus faecalis,0.25 µg/mL
same,ED50,Streptococcus pneumoniae [20],11.4 mg/kg
same,MIC,Enterobacter cloacae,0.03 µg/mL
same,MIC,Serratia marcescens,0.13 µg/mL
same,MIC,Proteus mirabilis,0.03 µg/mL
same,MIC,Staphylococcus aureus [8],0.016 µg/mL
same,MIC,Klebsiella pneumoniae,0.016 µg/mL
same,solubility,[16],20 µg/mL
same,MIC,Escherichia coli [9],0.004 µg/mL
same,MIC,Bacteroides fragilis,1 µg/mL
same,ED50,Escherichia coli [21],1.8 mg/kg
same,ED50,Staphylococcus [22],2.1 mg/kg
CN[C@H]1CCN(c2nc3c(c(C)c2F)c(=O)c(C(=O)O)cn3-c2ccc(F)cc2F)C1,MIC,Morganella morganii,0.06 µg/mL
same,LD50,[11],94 mg/kg
same,MIC,Pseudomonas aeruginosa [2],1 µg/mL
same,ED50,Staphylococcus aureus [3],1.8 mg/kg
same,LD50,[13],2500 mg/kg
same,logD,[19],1.38
same,MIC,Streptococcus pneumoniae [6],0.06 µg/mL
same,ED50,Pseudomonas aeruginosa [7],1.8 mg/kg
same,MIC,Enterococcus faecalis,0.25 µg/mL
same,AUC,Mus musculus [18],32000 ng·h/mL
same,ED50,Streptococcus pneumoniae [20],4.1 mg/kg
same,MIC,Enterobacter cloacae,0.03 µg/mL
same,MIC,Serratia marcescens,0.25 µg/mL
same,MIC,Proteus mirabilis,0.13 µg/mL
same,MIC,Staphylococcus aureus [8],0.008 µg/mL
same,MIC,Klebsiella pneumoniae,0.016 µg/mL
same,solubility,[16],10 µg/mL
same,MIC,Escherichia coli [9],0.016 µg/mL
same,MIC,Bacteroides fragilis,2 µg/mL
same,ED50,Escherichia coli [21],2.7 mg/kg
O=C(O)c1cn(C2CC2)c2cc(N3CCNCC3)c(F)cc2c1=O [CIPROFLOXACIN],MIC,Streptococcus pneumoniae [6],0.25 µg/mL
same,ED50,Pseudomonas aeruginosa [7],2.6 mg/kg
same,MIC,Enterococcus faecalis,0.5 µg/mL
same,ED50,Streptococcus pneumoniae [20],> 50 mg/kg
same,MIC,Serratia marcescens,0.03 µg/mL
same,MIC,Staphylococcus aureus [8],0.13 µg/mL
same,MIC,Klebsiella pneumoniae,0.06 µg/mL
same,MIC,Bacteroides fragilis,4 µg/mL
same,ED50,Escherichia coli [21],1.2 mg/kg
same,ED50,Staphylococcus [22],8 mg/kg
